Laboratory results from article PMC3938282 (Journal of the American Chemical Society, 2013).

Assays:
308 human kinases [1] = details: cited from earlier work; for share of all protein kinases targeted (same metric, more than 80% inhibition): 500 nM
v-Src-AS1 = experiment: inhibition of tyrosine phosphorylation in stably transfected 3T3 cells; assay type: cell-based, mouse
EphA1 = EphA1 (Homo sapiens, UniProt P21709); experiment: in vitro IC50 against PP-sensitive WT kinases; assay type: biochemical; details: read-out: IC50 EphA1; mean ± SEM
In short: (§1)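 In vitro kinase inhibition. IC50 derived from a seven-point dose-response of test compound; values reported as mean with standard error of the mean.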

CKδ = CKδ (Homo sapiens, UniProt P48730); experiment: in vitro IC50 against PP-sensitive WT kinases; assay type: biochemical; details: read-out: IC50 CKδ; mean ± SEM
In short: as §1

Pkd1-AS1 = experiment: Pkd auto-phosphorylation at S916 in transfected HEK-293T cells; assay type: cell-based; details: 625nM - 10µM
In short: (§2)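 HEK-293T cells transiently transfected with Pkd1-WT or Pkd1-AS1. Cells treated with test compound across 625nM - 10µM, then assessed for Pkd auto-phosphorylation at S916.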

Pkd1-AS2 = Pkd1-AS2 inhibition in cells; assay type: cell-based
Pkd1-WT [2] = target: T1, Pkd1-WT (Homo sapiens, UniProt Q15139); experiment: Pkd auto-phosphorylation at S916 in transfected HEK-293T cells; assay type: cell-based; details: 625nM - 10µM
In short: as §2

Src-WT = Src-WT (Gallus gallus, UniProt P00523); experiment: in vitro kinase inhibition, seven-point dose-response; assay type: biochemical
Ret = Ret (Homo sapiens, UniProt P07949); experiment: in vitro IC50 against PP-sensitive WT kinases; assay type: biochemical; details: read-out: IC50 Ret; mean ± SEM
In short: as §1

EphA4-AS1 = experiment: EphA4 auto-phosphorylation in transfected HEK-293T cells; assay type: cell-based
Pkd2 = Pkd2 (Homo sapiens, UniProt Q9BZL6); experiment: in vitro IC50 against PP-sensitive WT kinases; assay type: biochemical; details: read-out: IC50 Pkd2; mean ± SEM
In short: as §1

Kif5b-Ret-AS2 = Kif5b-Ret-AS2 (Homo sapiens, UniProt P07949+P33176, V804A); experiment: Ret auto-phosphorylation at Y905 in 3T3 mouse cells; assay type: cell-based
In short: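 Mouse 3T3 cells expressing Kif5b-Ret-AS2 or Kif5b-Ret-WT were exposed to test compound at 10µM, 3.3µM and 1.1µM. Read-out was Ret auto-phosphorylation at Y905.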

Src-AS1 (Gly gatekeeper) = Src-AS1 (Gly gatekeeper) (Gallus gallus, UniProt P00523, T338G); experiment: in vitro kinase inhibition, seven-point dose-response; assay type: biochemical
Ack = Ack (Homo sapiens, UniProt Q07912); experiment: in vitro IC50 against PP-sensitive WT kinases; assay type: biochemical; details: read-out: IC50 Ack; mean ± SEM
In short: as §1

Pkd1 = Pkd1 (Homo sapiens, UniProt Q15139); experiment: in vitro IC50 against PP-sensitive WT kinases; assay type: biochemical; details: read-out: IC50 Pkd1; mean ± SEM
In short: as §1

v-Src-WT = experiment: inhibition of tyrosine phosphorylation in stably transfected 3T3 cells; assay type: cell-based, mouse
Ptk6 = Ptk6 (Homo sapiens, UniProt Q13882); experiment: in vitro IC50 against PP-sensitive WT kinases; assay type: biochemical; details: read-out: IC50 Ptk6; mean ± SEM
In short: as §1

308 human kinases [3] = experiment: kinase panel inhibition profiling; assay type: biochemical; details: 1 µM
In short: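 Single-point profiling of 308 human kinases: fraction of each kinase's activity inhibited by test compound at 1µM.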

CK1ε = CK1ε (Homo sapiens, UniProt P49674); experiment: in vitro IC50 against PP-sensitive WT kinases; assay type: biochemical; details: read-out: IC50 CK1ε; mean ± SEM
In short: as §1

Src-AS2 (Ala gatekeeper) = Src-AS2 (Ala gatekeeper) (Gallus gallus, UniProt P00523, T338A); experiment: in vitro kinase inhibition, seven-point dose-response; assay type: biochemical
Kif5b-Ret-WT = Kif5b-Ret-WT (Homo sapiens, UniProt P07949+P33176); details: cited from earlier work
Pkd1-WT [4] = target: T1, Pkd1-WT; details: cited from earlier work
EphA4-WT = EphA4-WT (Homo sapiens, UniProt P54764); experiment: EphA4 auto-phosphorylation in transfected HEK-293T cells; assay type: cell-based
[5] = N12-butylamine derivative of the C7-iso-butyl staralog

T1 sequence (Q15139 whole entry): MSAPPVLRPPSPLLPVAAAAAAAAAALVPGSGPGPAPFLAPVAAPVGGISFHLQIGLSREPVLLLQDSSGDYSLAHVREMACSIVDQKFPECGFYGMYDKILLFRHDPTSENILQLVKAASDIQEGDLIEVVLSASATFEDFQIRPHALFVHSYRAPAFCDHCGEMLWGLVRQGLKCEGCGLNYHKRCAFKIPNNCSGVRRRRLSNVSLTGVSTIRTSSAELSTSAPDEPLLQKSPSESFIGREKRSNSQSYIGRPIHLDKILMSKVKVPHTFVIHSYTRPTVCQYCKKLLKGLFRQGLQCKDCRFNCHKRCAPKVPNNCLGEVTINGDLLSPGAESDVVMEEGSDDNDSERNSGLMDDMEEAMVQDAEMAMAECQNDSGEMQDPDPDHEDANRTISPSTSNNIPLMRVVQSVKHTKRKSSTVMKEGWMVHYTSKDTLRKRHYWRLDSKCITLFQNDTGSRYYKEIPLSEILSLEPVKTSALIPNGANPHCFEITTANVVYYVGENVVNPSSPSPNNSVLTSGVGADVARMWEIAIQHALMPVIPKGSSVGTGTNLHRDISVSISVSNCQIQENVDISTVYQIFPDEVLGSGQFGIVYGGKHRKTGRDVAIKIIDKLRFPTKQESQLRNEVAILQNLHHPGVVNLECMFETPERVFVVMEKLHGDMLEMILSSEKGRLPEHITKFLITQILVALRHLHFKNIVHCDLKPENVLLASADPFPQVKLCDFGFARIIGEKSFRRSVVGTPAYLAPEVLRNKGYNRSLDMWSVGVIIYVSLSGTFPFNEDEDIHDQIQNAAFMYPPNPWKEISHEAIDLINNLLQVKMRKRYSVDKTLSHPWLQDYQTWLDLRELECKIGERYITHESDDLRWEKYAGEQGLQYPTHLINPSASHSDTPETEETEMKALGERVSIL
Sequence of Pkd1 (Q15139 whole entry): as above
Sequence of Ret (P07949 29-1114): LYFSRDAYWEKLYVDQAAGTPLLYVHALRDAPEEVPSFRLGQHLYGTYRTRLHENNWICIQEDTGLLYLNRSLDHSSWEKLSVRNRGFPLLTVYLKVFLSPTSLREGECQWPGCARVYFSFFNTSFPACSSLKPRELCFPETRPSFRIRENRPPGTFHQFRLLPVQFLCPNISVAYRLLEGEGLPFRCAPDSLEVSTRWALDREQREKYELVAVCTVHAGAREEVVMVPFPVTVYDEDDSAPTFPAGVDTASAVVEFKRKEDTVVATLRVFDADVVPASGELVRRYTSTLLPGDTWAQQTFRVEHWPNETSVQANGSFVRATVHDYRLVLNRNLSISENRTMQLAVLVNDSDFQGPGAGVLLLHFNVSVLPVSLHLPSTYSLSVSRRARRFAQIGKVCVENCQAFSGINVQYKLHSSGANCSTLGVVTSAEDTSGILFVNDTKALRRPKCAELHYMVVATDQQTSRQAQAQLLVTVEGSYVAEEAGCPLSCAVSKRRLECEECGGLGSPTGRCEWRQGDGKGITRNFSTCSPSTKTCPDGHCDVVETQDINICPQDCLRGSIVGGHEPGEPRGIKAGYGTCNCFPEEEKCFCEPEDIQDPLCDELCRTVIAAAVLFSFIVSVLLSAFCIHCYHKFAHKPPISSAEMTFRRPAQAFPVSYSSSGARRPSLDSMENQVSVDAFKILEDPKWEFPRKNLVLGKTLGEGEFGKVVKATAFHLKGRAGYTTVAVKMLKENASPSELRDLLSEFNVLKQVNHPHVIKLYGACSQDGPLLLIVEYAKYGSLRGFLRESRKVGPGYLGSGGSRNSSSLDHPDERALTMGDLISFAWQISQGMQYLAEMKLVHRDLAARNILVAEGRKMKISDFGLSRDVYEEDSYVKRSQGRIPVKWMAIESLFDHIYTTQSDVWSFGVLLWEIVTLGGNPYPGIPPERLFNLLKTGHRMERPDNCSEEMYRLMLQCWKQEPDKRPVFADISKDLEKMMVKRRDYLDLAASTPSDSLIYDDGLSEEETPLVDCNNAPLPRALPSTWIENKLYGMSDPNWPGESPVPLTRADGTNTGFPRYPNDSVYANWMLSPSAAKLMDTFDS
Sequence of CKδ (P48730 whole entry): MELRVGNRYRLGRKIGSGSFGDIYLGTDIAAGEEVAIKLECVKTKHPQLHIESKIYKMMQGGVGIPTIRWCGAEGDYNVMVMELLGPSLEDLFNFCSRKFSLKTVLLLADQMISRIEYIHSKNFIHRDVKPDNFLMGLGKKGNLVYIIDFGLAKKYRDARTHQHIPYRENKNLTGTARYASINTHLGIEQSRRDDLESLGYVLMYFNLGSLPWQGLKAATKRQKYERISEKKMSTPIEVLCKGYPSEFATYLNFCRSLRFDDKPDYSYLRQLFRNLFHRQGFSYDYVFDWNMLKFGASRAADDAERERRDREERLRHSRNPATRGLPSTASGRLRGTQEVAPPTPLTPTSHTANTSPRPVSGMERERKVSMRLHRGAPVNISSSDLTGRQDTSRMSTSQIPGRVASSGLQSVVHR
Sequence of Kif5b-Ret-WT (P07949 713-1063 limits assumed, one chain of several): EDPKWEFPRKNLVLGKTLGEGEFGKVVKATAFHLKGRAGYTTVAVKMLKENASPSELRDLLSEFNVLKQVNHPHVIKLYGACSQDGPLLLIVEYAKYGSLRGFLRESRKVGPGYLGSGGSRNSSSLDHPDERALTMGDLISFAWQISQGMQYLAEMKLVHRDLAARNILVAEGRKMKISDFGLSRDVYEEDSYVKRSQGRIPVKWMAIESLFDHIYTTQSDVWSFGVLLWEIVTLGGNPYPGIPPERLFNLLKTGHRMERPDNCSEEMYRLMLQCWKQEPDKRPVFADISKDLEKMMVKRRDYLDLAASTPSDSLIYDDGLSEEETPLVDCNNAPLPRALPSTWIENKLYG
Sequence of Ack (Q07912 whole entry): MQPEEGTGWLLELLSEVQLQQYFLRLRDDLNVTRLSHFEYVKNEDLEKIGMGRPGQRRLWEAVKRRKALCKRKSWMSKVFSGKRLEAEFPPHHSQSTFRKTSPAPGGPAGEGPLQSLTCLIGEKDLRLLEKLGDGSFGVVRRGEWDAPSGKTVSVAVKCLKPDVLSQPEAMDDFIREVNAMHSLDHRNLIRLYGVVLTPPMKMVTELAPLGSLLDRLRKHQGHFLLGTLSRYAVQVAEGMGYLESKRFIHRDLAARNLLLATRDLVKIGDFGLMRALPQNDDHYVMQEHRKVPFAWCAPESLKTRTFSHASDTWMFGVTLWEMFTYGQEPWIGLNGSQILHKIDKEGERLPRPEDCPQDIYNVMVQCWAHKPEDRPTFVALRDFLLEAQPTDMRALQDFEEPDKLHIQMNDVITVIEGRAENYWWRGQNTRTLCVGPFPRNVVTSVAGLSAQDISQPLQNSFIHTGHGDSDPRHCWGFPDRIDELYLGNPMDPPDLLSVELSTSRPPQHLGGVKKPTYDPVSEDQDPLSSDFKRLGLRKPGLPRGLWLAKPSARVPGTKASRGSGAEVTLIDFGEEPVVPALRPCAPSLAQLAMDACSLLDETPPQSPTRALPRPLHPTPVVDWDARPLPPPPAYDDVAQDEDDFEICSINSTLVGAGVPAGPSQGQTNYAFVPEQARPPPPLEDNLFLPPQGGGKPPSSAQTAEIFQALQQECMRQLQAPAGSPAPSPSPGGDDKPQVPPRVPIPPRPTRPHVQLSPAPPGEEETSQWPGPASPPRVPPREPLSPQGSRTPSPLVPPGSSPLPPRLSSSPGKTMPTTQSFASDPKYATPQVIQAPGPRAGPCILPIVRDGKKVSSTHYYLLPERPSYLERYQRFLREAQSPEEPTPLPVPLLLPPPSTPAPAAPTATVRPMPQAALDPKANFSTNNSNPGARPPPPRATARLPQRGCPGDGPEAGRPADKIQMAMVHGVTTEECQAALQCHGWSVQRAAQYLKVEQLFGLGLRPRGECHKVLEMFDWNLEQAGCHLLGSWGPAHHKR
Sequence of Kif5b-Ret-AS2 (P07949 713-1063 V804A limits assumed, one chain of several): as the sequence (P07949 713-1063 limits assumed, one chain of several) above, with V92A counted along it
Sequence of Ptk6 (Q13882 whole entry): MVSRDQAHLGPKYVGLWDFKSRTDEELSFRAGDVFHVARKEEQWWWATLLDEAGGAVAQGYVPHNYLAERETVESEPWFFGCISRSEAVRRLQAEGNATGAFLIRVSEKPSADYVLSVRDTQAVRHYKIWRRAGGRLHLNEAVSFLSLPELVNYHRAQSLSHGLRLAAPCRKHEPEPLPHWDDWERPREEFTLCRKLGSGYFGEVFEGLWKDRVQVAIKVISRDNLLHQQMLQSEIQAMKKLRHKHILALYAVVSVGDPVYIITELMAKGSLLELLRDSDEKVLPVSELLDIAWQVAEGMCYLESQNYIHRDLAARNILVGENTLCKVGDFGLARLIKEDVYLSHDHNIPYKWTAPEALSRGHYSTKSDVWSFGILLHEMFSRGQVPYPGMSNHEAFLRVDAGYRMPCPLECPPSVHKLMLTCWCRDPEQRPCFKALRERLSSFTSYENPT
Sequence of CK1ε (P49674 whole entry): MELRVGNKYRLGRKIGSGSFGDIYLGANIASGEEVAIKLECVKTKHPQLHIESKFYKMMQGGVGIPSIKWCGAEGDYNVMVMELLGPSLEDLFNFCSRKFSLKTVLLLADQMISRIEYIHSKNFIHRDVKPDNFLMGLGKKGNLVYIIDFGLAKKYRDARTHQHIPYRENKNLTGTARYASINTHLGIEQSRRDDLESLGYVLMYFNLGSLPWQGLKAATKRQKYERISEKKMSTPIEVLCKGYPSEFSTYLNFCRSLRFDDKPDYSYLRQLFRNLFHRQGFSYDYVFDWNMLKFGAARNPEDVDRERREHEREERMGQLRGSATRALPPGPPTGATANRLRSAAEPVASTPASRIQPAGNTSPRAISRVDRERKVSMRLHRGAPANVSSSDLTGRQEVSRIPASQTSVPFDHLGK

COC(=O)[C@@]1(O)C[C@H]2O[C@]1(C)n1c3ccccc3c3c4c(c5c6ccccc6n2c5c31)C(=O)NC4 [Star K252a, K252a]
share of all protein kinases targeted (same metric, more than 80% inhibition) (308 human kinases [1]): 49%

CC(C)(C)n1nc(Cc2cccc3ccccc23)c2c(N)ncnc21 [Star 1NM-PP1, 1NM-PP1]
share of kinases inhibited by more than 80% (308 human kinases [1]): 1.2%

CC(C)C[C@@H]1NC(=O)c2c1c1c3ccccc3n(CCCCN)c1c1[nH]c3ccccc3c21 [Star 12]
concentration giving robust inhibition of v-Src-AS1 mediated phosphorylation (v-Src-AS1): below 1 µM
relative potency against v-Src-AS1 in cells (in words) (v-Src-AS1): most potent inhibitor
IC50 (EphA1): > 5 µM
IC50 (CKδ): > 5 µM
activity towards Pkd1-AS1 (in words) (Pkd1-AS1): potent Pkd-AS1 inhibitors
activity towards Pkd1-AS2 (in words) (Pkd1-AS2): did not show activity
effect on Pkd1-WT activity (in words) (Pkd1-WT [2]): do not affect Pkd1-WT activity
IC50 (Src-WT; read-out: IC50 toward Src-WT): > 5 µM
IC50 (Ret): > 5 µM
activity towards EphA4-AS1 (in words) (EphA4-AS1): exhibited activity
IC50 (Pkd2): > 5 µM
inhibition of Ret-AS2 autophosphorylation (in words) (Kif5b-Ret-AS2): capable of inhibiting
improvement in potency toward Src-AS1 (Src-AS1 (Gly gatekeeper); [5]): ~ ten-fold
IC50 (Ack): 1.3 µM
IC50 (Pkd1): 3.3 µM
effect on v-Src-WT-mediated phosphorylation (in words) (v-Src-WT): little effect
IC50 (Ptk6): > 5 µM
highest inhibition of any single kinase in the panel (308 human kinases [3]): ≤ 80%
IC50 (CK1ε): > 5 µM
improvement in potency toward Src-AS2 (Src-AS2 (Ala gatekeeper); [5]): ~ ten-fold

O=C1NCc2c1c1c3ccccc3[nH]c1c1[nH]c3ccccc3c21 [Star K252c, K252c, reference compound]
activity towards Src-WT (in words) (Src-WT): complete loss of activity
activity/potency towards Src-AS1 (in words) (Src-AS1 (Gly gatekeeper)): complete loss of activity
activity towards Src-AS2 (in words) (Src-AS2 (Ala gatekeeper)): complete loss of activity

CC(C)(C)n1nc(-c2cccc3ccccc23)c2c(N)ncnc21 [Star 1NA-PP1, 1NA-PP1]
share of kinases inhibited by more than 80% (308 human kinases [1]): 4.5%
inhibition of Ret WT kinase (in words) (Kif5b-Ret-WT): weakly inhibited at higher drug concentrations
inhibition of EphA4-AS1 allele (EphA4-AS1; at ≥2.5µM): greater than 90%
inhibition of Pkd1 WT kinase (in words) (Pkd1-WT [4]): weakly inhibited at higher drug concentrations
concentrations at which EphA4-WT activity is inhibited (EphA4-WT): ≥ 2.5 µM

CN[C@@H]1C[C@H]2O[C@@](C)([C@@H]1OC)n1c3ccccc3c3c4c(c5c6ccccc6n2c5c31)C(=O)NC4 [staurosporine]
share of all protein kinases targeted (same metric, more than 80% inhibition) (308 human kinases [1]): 72%
share of protein kinases potently targeted (308 human kinases [1]): ~ 80%

CC(C)C[C@@H]1NC(=O)c2c1c1c3ccccc3[nH]c1c1[nH]c3ccccc3c21 [Star 1]
concentration giving robust inhibition of v-Src-AS1 mediated phosphorylation (v-Src-AS1): below 1 µM
relative potency against v-Src-AS1 in cells (in words) (v-Src-AS1): weakest
activity/potency towards Src-AS1 (in words) (Src-AS1 (Gly gatekeeper)): most potent

Cc1cccc(Cc2nn(C(C)(C)C)c3ncnc(N)c23)c1 [Star 3MB-PP1, 3MB-PP1]
share of kinases inhibited by more than 80% (308 human kinases [1]): 1.2%
